This is an account of results in PMC8358123 (International Journal for Parasitology: Drugs and Drug …, 2021).

The nature of one data set: MRC-5SV2 cytotoxicity. Particulars: human, MRC-5SV2 cells. It counts as cell-based, human. In a few lines:
(§1)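 MRC-5SV2 cells (3×10^4 cells/mL) in MEM with Earl's salts, L-glutamine, NaHCO3 and 5% inactivated FCS, at 37 °C and 5% CO2. Exposure to test compound (ten 4-fold dilutions, top 64 μM, <1% DMSO) lasted 3 days. Resazurin was then added for 4 h at 37 °C, with fluorescence read at ex 550/em 590 nm. CC50 from % reduction relative to untreated (100%) and medium-only (0%) controls.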

Data set [1] deals with T. b. brucei (Squib 427 strain). In words: In vitro activity against T. b. brucei. In kind it is cell-based. The following applies: Trypanosoma brucei, read-out: T. b. bruc. EC50.
Data set [2] can be described thus: Microsomal stability assay, human. It counts as in vitro ADME. The following applies: pooled human liver microsomes (microsomal (S9) fractions), % remaining parent compound; for remaining at 0 h: 0 min; for remaining at 0.25 h: 15 min; for remaining at 0.5 h: 30 min; for remaining at 1 h: 60 min.
The subject of data set [3] is T. b. rhodesiense (STIB-900 strain). In words: In vitro activity against T. b. rhodesiense. The following applies: Trypanosoma brucei, read-out: T. b. rhod. EC50. It counts as cell-based. In a few lines:
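STIB-900 parasites, axenic in HMI-9 with 10% FBS at 37 °C and 5% CO2, seeded at 4×10^3 parasites/well. Test compound was given as ten 4-fold dilutions (top 64 μM, <1% DMSO). Growth period […], then resazurin added and fluorescence measured after 24 h. IC50 from a sigmoid variable-slope fit versus untreated controls; mean ± SEM, 2–4 experiments. Suramin as reference.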

Data set [4] concerns T. cruzi Tulahuen CL2 β-galactosidase strain. In words: In vitro activity against T. cruzi intracellular amastigotes in MRC-5SV2 cells. It counts as cell-based. The following applies: Trypanosoma cruzi, MRC-5 SV2, 168 h, read-out: T. cruzi EC50. In a few lines: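 Nifurtimox-sensitive Tulahuen CL2 β-galactosidase parasites infected MRC-5SV2 fibroblasts in MEM with 200 mM L-glutamine, 16.5 mM NaHCO3 and 5% inactivated FCS, at 37 °C and 5% CO2. Wells held 4×10^3 cells and 4×10^4 parasites. Test compound was given as ten 4-fold dilutions (top 64 μM, <1% DMSO) for 7 days. CPRG was then added for 4 h at 37 °C and absorbance read at 540 nm. IC50 from % reduction versus untreated-infected controls; mean ± SEM, 2–4 experiments. Benznidazole reference.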

Data set [5] is described as follows: Microsomal stability assay, hamster. In kind it is in vitro ADME. Particulars: hamster microsomal (S9) fractions, % remaining parent compound; for remaining at 0 h: 0 min; for remaining at 0.25 h: 15 min; for remaining at 0.5 h: 30 min; for remaining at 1 h: 60 min.
A further data set in a line: PMM cytotoxicity. It counts as cell-based, mouse. The following applies: Swiss, mouse.
Data set [6] has as its system primary peritoneal mouse macrophages (PMM). As to the kind of experiment: PMM cytotoxicity. Particulars: read-out: PMM CC50; primary peritoneal mouse macrophages. In kind it is cell-based.
Data set [7] deals with L. infantum MHOM/MA (BE)/67. In kind it is cell-based, Leishmania infantum. In a few lines:
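Intracellular amastigotes of hamster spleen origin infected Swiss mouse peritoneal macrophages (elicited 2 days with 2% potato starch), in RPMI-1640 with 5% inactivated FCS, at 37 °C and 5% CO2, 4.5×10^5 parasites/well. Test compound (ten 4-fold dilutions, top 64 μM, <1% DMSO) was added 2 h post-infection. After 5 days, amastigotes/macrophage were counted after 10% Giemsa. IC50 was derived from % reduction versus controls; mean ± SEM, 2–4 experiments. Miltefosine reference.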

Another data set relates to MRC-5SV2 cells. As to the kind of experiment: MRC-5SV2 cytotoxicity. Particulars: read-out: MRC-5 CC50, 3 days incubation. In kind it is cell-based, human. In a few lines:
as §1

The mark [8] stands for this setting: MRC-5 CC50, MRC-5SV2 cells, 3 days incubation.
[9] abbreviates: PMM CC50, primary peritoneal mouse macrophages.

A word on the CC50: it is the concentration at which the toxic effect on the cells reaches its halfway point. In general, EC50 refers to the concentration at which the effect is half-maximal. The molecule `Cc1ncnc2c1c(Cl)cn2[C@@H]1O[C@H](CO)[C@@H](O)[C@H]1O` [compound 7] had a CC50 at 3 days in “MRC-5SV2 cytotoxicity” (setting [8]) of 54.8 ± 2.52 µM. For the same molecule, the EC50 amounted to 4.78 ± 2.19 µM in data set [1], 0.84 ± 0.63 µM in [3] and 3.61 ± 1.24 µM in data set [4]. For the same molecule, the share remaining at 0 h in data set [2] (CYP – NADPH (Phase-I)), in [2] (UGT Enz. (Phase-II)), in data set [5] (CYP – NADPH (Phase-I)) and in [5] (UGT Enz. (Phase-II)) was 100% throughout. The share remaining at 0.25 h was found to be 96% in [2] (CYP – NADPH (Phase-I)), 102% in data set [2] (UGT Enz. (Phase-II)), 95% in data set [5] (CYP – NADPH (Phase-I)) and 96% in [5] (UGT Enz. (Phase-II)). Moreover, the share remaining at 0.5 h was 97% in [2] (CYP – NADPH (Phase-I)), 97% in data set [2] (UGT Enz. (Phase-II)), 93% in data set [5] (CYP – NADPH (Phase-I)) and 100% in [5] (UGT Enz. (Phase-II)). In addition, the fraction remaining at 1 h in data set [2] (CYP – NADPH (Phase-I)) was 96%; in [2] (UGT Enz. (Phase-II)) it was 96%; in data set [5] (CYP – NADPH (Phase-I)), 93%; in data set [5] (UGT Enz. (Phase-II)), 102%. In “PMM cytotoxicity” (setting [9]), the CC50 at 5 days is more than 64 µM. The CC50 in data set [6] is 32 µM.
`CCc1cn([C@@H]2O[C@H](CO)[C@@H](O)[C@H]2O)c2ncnc(C)c12` [compound 13] returned a CC50 at 3 days in the data set “MRC-5SV2 cytotoxicity” (setting [8]) of more than 64 µM. Besides, the EC50 in data set [1] was 0.75 ± 0.18 µM; in data set [3] it was 0.43 ± 0.06 µM; in data set [4], 2.54 ± 0.47 µM. The share remaining at 0 h in [2] (CYP – NADPH (Phase-I)), in data set [2] (UGT Enz. (Phase-II)), in data set [5] (CYP – NADPH (Phase-I)) and in [5] (UGT Enz. (Phase-II)) was 100% each time. Also, the share remaining at 0.25 h in data set [2] (CYP – NADPH (Phase-I)) stood at 89%; in data set [2] (UGT Enz. (Phase-II)), 105%; in data set [5] (CYP – NADPH (Phase-I)), 93%; in [5] (UGT Enz. (Phase-II)) it was 101%. Besides, the amount remaining at 0.5 h in [2] (CYP – NADPH (Phase-I)) stood at 92%; in [2] (UGT Enz. (Phase-II)), 102%; in data set [5] (CYP – NADPH (Phase-I)) it was 102%; in data set [5] (UGT Enz. (Phase-II)), 103%. Further, the amount remaining at 1 h in data set [2] (CYP – NADPH (Phase-I)) was found to be 96%; in data set [2] (UGT Enz. (Phase-II)), 96%; in data set [5] (CYP – NADPH (Phase-I)), 91%; in data set [5] (UGT Enz. (Phase-II)) it was 108%. Further, the “fold improved activity against L. infantum compared to the 7-methyl analogue 9” value in data set [7] (versus compound 9) was 8 fold. The same molecule had a CC50 at 5 days in “PMM cytotoxicity” (setting [9]) of more than 64 µM.
In the data set “MRC-5SV2 cytotoxicity”, `Cc1ncnc2c1c(C1=CCN(C)CC1)cn2[C@@H]1O[C@H](CO)[C@@H](O)[C@H]1O` [compound 23] gave a CC50 at 3 days of more than 64 µM. Besides, the concentration giving a half-maximal response (EC50) is more than 64 µM in [1]; more than 64 µM in data set [3]; more than 64 µM in data set [7] (Leishmania infantum, Macrophage, in Mus musculus, 120 h, read-out: L. inf. EC50); more than 64 µM in data set [4]. In addition, the 50% cytotoxic concentration (CC50) at 5 days in the data set “PMM cytotoxicity” is more than 64 µM.
In turn, `CCc1cn([C@@H]2O[C@H](CO)[C@@H](O)[C@H]2O)c2ncnc(N)c12` [compound 39, 7-ethyl-7-deazaadenosine] showed a CC50 at 3 days in “MRC-5SV2 cytotoxicity” (setting [8]) of 50.4 µM. Besides, the CC50 in the data set with MRC-5SV2 cells was more than 64 µM. For the same molecule, the values for the EC50 in [1], in [3] and in [4] were 0.65 ± 0.02 µM, 0.5 ± 0.03 µM and 0.99 ± 0.25 µM, respectively. In the data set “PMM cytotoxicity” (setting [9]), this molecule had a CC50 at 5 days of more than 64 µM.
Take `CCc1cn([C@@H]2O[C@H](CO)[C@@H](O)[C@H]2O)c2ncnc(OC)c12` [compound 41]: the CC50 at 3 days in “MRC-5SV2 cytotoxicity” (setting [8]) is more than 64 µM. In addition, the EC50 in data set [1] was 0.47 ± 0.01 µM; in [3], 1.31 ± 0.44 µM; in data set [4], more than 64 µM. In “PMM cytotoxicity” (setting [9]), the CC50 at 5 days was more than 64 µM.
As for `CCOc1ncnc2c1c(CC)cn2[C@@H]1O[C@H](CO)[C@@H](O)[C@H]1O` [compound 42], the CC50 at 3 days in the data set “MRC-5SV2 cytotoxicity” (setting [8]) was determined as 52.5 µM. Further, the CC50 in the data set with MRC-5SV2 cells was more than 64 µM. Also, the EC50 in [1] is 1.25 ± 0.06 µM; in data set [3], 2.06 ± 0.51 µM; in data set [4], 7.71 ± 0.91 µM. The same molecule had a cytotoxic concentration (CC50) at 5 days in “PMM cytotoxicity” (setting [9]) of more than 64 µM.
